# Bioassay records from PubChem.
# The list is not random: actives were taken first. Their share in the collection is about 2.8%.
# PP1 inh – PP1-alpha phosphatase inhibitors, primary screen, counter-screen for PP5 inhibitor project, biochemical, fluorescence, OMFP substrate, single point. 0.9% of 320,000 active. inhibition, % at 6.7 µM. AID 2235, 2010. purified PP1alpha;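 active means inhibition above the mean inhibition of all tested compounds plus 3 SD, computed separately for each screening campaign, cut at about 15% in these data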
# Target sequence (P62136 whole entry, looked up): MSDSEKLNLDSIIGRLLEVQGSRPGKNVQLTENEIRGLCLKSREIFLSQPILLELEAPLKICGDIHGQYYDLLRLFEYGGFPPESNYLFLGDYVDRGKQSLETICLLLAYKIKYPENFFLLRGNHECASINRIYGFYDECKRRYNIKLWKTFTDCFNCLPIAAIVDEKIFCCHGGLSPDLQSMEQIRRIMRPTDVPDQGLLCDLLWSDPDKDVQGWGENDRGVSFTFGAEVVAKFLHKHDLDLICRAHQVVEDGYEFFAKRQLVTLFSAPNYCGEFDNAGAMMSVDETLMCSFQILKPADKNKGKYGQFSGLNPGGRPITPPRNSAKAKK
# pCIP destab – p/CIP-EGFP fusion destabilizers, primary screen, fluorescence, F442A cells. decrease of EGFP signal, % at 10 µM. 0.01% of 290,000 active. 16 h;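 active means EGFP signal decrease of at least 30% at 10 µM or well 3 SD below plate mean, unless failing retest; inactive means the rest, including hits failing retest or dose response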
# UBC13 polyUb – UBC13 polyubiquitin chain formation inhibitors, primary screen, biochemical, TR-FRET, uHTS | Ubiquitin-conjugating enzyme E2 N (Homo sapiens), P61088 | inhibition, % at 20 µM | 0.47% of 330,000 active | AID 485273, 2010; in the data active means inhibition above about 45%, passing the limit was not always enough
# AI-2 QS mod – Vibrio harveyi AI-2 quorum sensing modulators, primary screen, JMH597 strain, luminescence/OD600 ratio | activity change, % at 7.5 µM | 0.4% of 300,000 active | Vibrio harveyi JMH597 AI-2 luminescence/OD600 ratio, 9 h; stronger effect = lower value; strain lacks LuxN and CqsS sensors; 0 = neutral-control median; in the data active means activity change below about -75%, passing the limit was not always enough;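 further: luminescence divided by OD600 gain over 9 h not by final OD600 alone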
# T cruzi repl – inhibitors of intracellular T. cruzi growth, primary screen, luminescence, NIH3T3 host cells; AID 1885, 2009; T. cruzi beta-gal in NIH3T3, 90 h; 1.4% of 300,000 active; inhibition, % (test concentration not listed);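 active means mean inhibition across valid replicates above about 55%, limit read from the data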;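 further: signal also drops with host cell toxicity which is not excluded here; 0% = plate median of DMSO wells and 100% = zero luminescence signal; higher percent means less beta-gal luminescence so fewer parasites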
#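 System: mouse NIH/3T3 fibroblasts infected with β-gal-expressing T. cruzi Tulahuen C4 / Input: NIH/3T3 cells, 5,000 per well / Buffer or medium: Low-serum DMEM with 2% FBS / Probe or stimulus: 5000 reporter trypomastigotes per well / Schedule: ≥90 h infection period, 3 h prior cell attachment / Measured by: GalScreen luminescence, 60 min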
# * hit, by the source's call; nt = no result shown.
SMILES,PP1 inh,pCIP destab,UBC13 polyUb,AI-2 QS mod,T cruzi repl
CN1CCN(c2nc(N3CCN(c4ccccc4)CC3)ncc2F)CC1,-1,3,3,-1,57*
CC(C)Oc1ccc(C(=O)O)cc1,-4,1,2,16,7
CCc1ccc(OCC(=O)NNC(=S)NC(=O)C2CC2)c(Br)c1,nt,-9,72*,-85*,nt
Cc1ccc(-c2cc(C(=O)N3N=C(C(F)F)CC3(O)C(F)F)c3ccccc3n2)cc1C (stereo unspecified),5,17,6,17,64*
C#CCOCCOCCOCCNc1nc(N2CCN(C(=O)CCCCCCCCCCNC(=O)Cn3cc(C[C@@H](C)O)nn3)CC2)nc(N2CCN(C(=O)CCCCCCCCCCNC(=O)[C@@H](CCSC)n3cc(CCO)nn3)CC2)n1,6,nt,26,nt,nt
Cc1nnc(-c2ccccc2)c(=O)n1/N=C/c1c(O)ccc2ccccc12,0,-14,-16,51,65*
O=C(c1cc(-c2ccc(Cl)cc2)n(-c2ccc(Cl)c(Cl)c2)n1)N1CCOCC1,-1,-14,4,-2,13
COc1ccc(/C=N/NS(=O)(=O)c2ccc(F)cc2)cc1COc1cc(F)ccc1[N+](=O)[O-],-5,1,-14,46,59*
O=C(Nc1nc2cc3c(cc2s1)OCCO3)c1ccc([N+](=O)[O-])o1,0,-41,-19,29,59*
COc1ccc(NC(=O)NNC(=O)COc2ccc3cc(Br)ccc3c2)cc1,nt,4,-7,23,8
CN1CCC(N(C)C(=O)c2sc3cc(F)ccc3c2Cl)CC1,-8,-5,9,13,78*
Cc1cc(C)c2sc(NC(=O)c3ccc([N+](=O)[O-])o3)nc2c1,-3,-11,-42,-86*,59*
N#C/C(=C/C=C/c1ccccc1)C(=O)Nc1ccccc1,-4,-2,-10,nt,69*
CC1CCCCN1C(=O)c1c(Cl)cnn1C (stereo unspecified),nt,2,6,25,nt
CC(C)N(c1ccccc1)c1ccc(NC(=O)CCl)cc1,-1,16,13,33,80*
c1ccc(N2CCN(c3nc(NCc4ccco4)c4ccccc4n3)CC2)cc1,5,-10,16,5,55*
Cc1ccc(-c2cnc3c(Cl)c(C)nn3c2)cc1,5,5,-5,31,4
COc1cc(/C=N/n2c(=S)[nH]nc(C)c2=O)cc([N+](=O)[O-])c1O,-1,-10,-19,19,2
Cn1nc([N+](=O)[O-])c(C(C#N)c2ccccn2)c(Cl)c1=O (stereo unspecified),2,-9,-68,46,64*
O=C(Nc1ccccc1N1CCN(C(=O)c2ccc(Cl)cc2)CC1)c1ccc([N+](=O)[O-])o1,8,12,-11,12,62*
COc1cc2c(cc1Cl)/C(=C\CCN(C)C)c1ccccc1S2,-2,-3,25,18,46
CCNS(=O)(=O)c1c(C)cc(C)c(N(C)S(=O)(=O)c2ccccc2)c1C,0,-1,9,10,8
Cc1csc(SCC(=O)N(C)C2CCS(=O)(=O)C2)n1 (stereo unspecified),nt,nt,3,nt,nt
CSc1ccc(-c2sc(Nc3ccccc3)n[n+]2-c2ccccc2)cc1,17*,-24,-1,20,25
Cc1ccc(CN(C(=O)Cc2cccs2)C(C(=O)NC2CCCC2)c2ccncc2)cc1 (stereo unspecified),-1,-4,-2,8,59*
CC1(c2ccccc2)NC(=O)N(CC(=O)Nc2ccc(C(N)=O)cc2)C1=O (stereo unspecified),-1,-7,0,3,-19
CCOC(=O)c1csc(N/N=C2\CCCc3ccccc32)n1,3,-9,7,-1,-9
O=[N+]([O-])c1cc(Cl)c(O)c2ncccc12,nt,-4,-57,-88*,9
CC(=O)c1cccc(CN2CCC(n3nccc3NC(=O)CCCc3ccccc3)CC2)c1,-3,-2,5,35,5
Cc1ccc(NC(=O)CCC(=O)NNC(=O)c2ccccc2)c(C)c1,-3,11,1,7,-10
